Data as given in ChEMBL document CHEMBL4311965, “Antimicrobial activity of amphipathic α,α-disubstituted β-amino amide derivatives against ESBL - CARBA producing multi-resistant bacteria; effect of halogenation, lipophilicity and cationic character” (Eur J Med Chem, 2019).
≈ marks a conversion by molar mass, not a printed value.

Key:
Acinetobacter baumannii [1] = test: Antibacterial activity against multidrug-resistant Acinetobacter baumannii K44-35 producing oxcillinase-23 cultured in MHB medium assessed as reduction in bacterial growth incubated for 24 hrs by microdilution susceptibility test; assay type: functional; details: K44-35, 24 h
Method in brief: (§1)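 Broth microdilution per CLSI M07-A9 (modified). Working solutions made from concentrated DMSO stocks kept at r.t., diluted in double-distilled water, final DMSO <1%. Inoculum 1–1.2 x 10⁶ cells/mL in Mueller-Hinton broth, mixed 1:1 with compound. 37 °C, 24 h, four parallels. Read as OD₆₀₀. Where precipitation left residual OD, the point of major OD decrease was taken as the inhibitory concentration.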

Escherichia coli [2] = test: Antibacterial activity against multidrug-resistant Escherichia coli 50857972 producing imipenem-type carbapenemase-26 cultured in MHB medium assessed as reduction in bacterial growth incubated for 24 hrs by microdilution susceptibility test; assay type: functional; details: Escherichia coli, 50857972, 24 h; method in brief: as §1
Pseudomonas aeruginosa [3] = test: Antibacterial activity against multidrug-resistant Pseudomonas aeruginosa 50692172 producing New Delhi metallo-beta-lactamase-1 cultured in MHB medium assessed as reduction in bacterial growth incubated for 24 hrs by microdilution susceptibility test; assay type: functional; details: Pseudomonas aeruginosa, 50692172, 24 h; method in brief: as §1
Enterococcus faecium [4] = test: Antibacterial activity against multidrug-resistant Enterococcus faecium 50673722 cultured in BHIB medium assessed as reduction in bacterial growth incubated for 24 hrs by microdilution susceptibility test; assay type: functional; details: Enterococcus faecium, 50673722, 24 h
Method in brief: (§2)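 Enterococci grown in Brain Heart Infusion broth, otherwise broth microdilution per CLSI M07-A9 (modified). Concentrated DMSO stocks kept at r.t. and diluted in double-distilled water, final DMSO <1%. Inoculum 1–1.2 x 10⁶ cells/mL mixed 1:1 with compound. 37 °C, 24 h, four parallels. OD₆₀₀ read-out, lowest concentration with no growth.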

Acinetobacter baumannii [5] = test: Antibacterial activity against multidrug-resistant Acinetobacter baumannii K12-21 producing oxcillinase-58 cultured in MHB medium assessed as reduction in bacterial growth incubated for 24 hrs by microdilution susceptibility test; assay type: functional; details: K12-21, 24 h; method in brief: as §1
Acinetobacter baumannii [6] = test: Antibacterial activity against multidrug-resistant Acinetobacter baumannii K47-42 producing oxcillinase-23 cultured in MHB medium assessed as reduction in bacterial growth incubated for 24 hrs by microdilution susceptibility test; assay type: functional; details: K47-42, 24 h; method in brief: as §1
Klebsiella pneumoniae [7] = test: Antibacterial activity against multidrug-resistant Klebsiella pneumoniae 50667959 producing Verona integron encoded metallo beta-lactamse-1 cultured in MHB medium assessed as reduction in bacterial growth incubated for 24 hrs by microdilution susceptibility test; assay type: functional; details: Klebsiella pneumoniae, 50667959, 24 h; method in brief: as §1
[8] = Selectivity index, ratio of EC50 for hemolytic activity against human RBC to MIC for antibacterial activity against Staphylococcus aureus ATCC 9144; assay type: toxicity; details: human red blood cells (RBC)
Method in brief: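 Selectivity index is the RBC haemolysis EC50 divided by the MIC against the E. coli or S. aureus reference strain.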

Staphylococcus aureus [9] = test: Antibacterial activity against multidrug-resistant Staphylococcus aureus IHT 99040 cultured in MHB medium assessed as reduction in bacterial growth incubated for 24 hrs by microdilution susceptibility test; assay type: functional; details: IHT 99040, 24 h; method in brief: as §1
Enterococcus faecium [10] = test: Antibacterial activity against multidrug-resistant Enterococcus faecium K36-18 cultured in BHIB medium assessed as reduction in bacterial growth incubated for 24 hrs by microdilution susceptibility test; assay type: functional; details: K36-18, 24 h; method in brief: as §2
Pseudomonas aeruginosa [11] = test: Antibacterial activity against multidrug-resistant Pseudomonas aeruginosa K34-73 producing Verona integron encoded metallo beta-lactamse-4 cultured in MHB medium assessed as reduction in bacterial growth incubated for 24 hrs by microdilution susceptibility test; assay type: functional; details: K34-73, 24 h; method in brief: as §1
[12] = test system: Corynebacterium glutamicum; test: Antibacterial activity against Corynebacterium glutamicum ATCC 13032 cultured in MHB medium assessed as no bacterial growth incubated at 20 degC for 24 hrs by microdilution susceptibility test; assay type: functional; details: ATCC 13032, 24 h
Method in brief: (§3)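 Broth microdilution per CLSI M07-A9 with modifications. Inoculum about 2.5–3 x 10⁴ cells/mL in Mueller-Hinton broth, mixed 1:1 with test derivative. DMSO stocks diluted in double-distilled water, final DMSO <1%. Incubation 24 h at 37 °C (20 °C for C. glutamicum). Growth and sterility controls included; oxytetracycline reference.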

Escherichia coli [13] = test: Antibacterial activity against multidrug-resistant Escherichia coli 50676002 producing New Delhi metallo-beta-lactamase-1 cultured in MHB medium assessed as reduction in bacterial growth incubated for 24 hrs by microdilution susceptibility test; assay type: functional; details: Escherichia coli, 50676002, 24 h; method in brief: as §1
Klebsiella pneumoniae [14] = test: Antibacterial activity against multidrug-resistant Klebsiella pneumoniae K47-25 producing carbapenemase-2 cultured in MHB medium assessed as reduction in bacterial growth incubated for 24 hrs by microdilution susceptibility test; assay type: functional; details: K47-25, 24 h; method in brief: as §1
Staphylococcus aureus [15] = test: Antibacterial activity against multidrug-resistant Staphylococcus aureus WIS cultured in MHB medium assessed as reduction in bacterial growth incubated for 24 hrs by microdilution susceptibility test; assay type: functional; method in brief: as §1
Escherichia coli [16] = test: Antibacterial activity against multidrug-resistant Escherichia coli 50639799 producing Verona integron encoded metallo beta-lactamse-29 cultured in MHB medium assessed as reduction in bacterial growth incubated for 24 hrs by microdilution susceptibility test; assay type: functional; details: Escherichia coli, 50639799, 24 h; method in brief: as §1
Pseudomonas aeruginosa [17] = test: Antibacterial activity against multidrug-resistant Pseudomonas aeruginosa 50692520 producing Verona integron encoded metallo beta-lactamse cultured in MHB medium assessed as reduction in bacterial growth incubated for 24 hrs by microdilution susceptibility test; assay type: functional; details: Pseudomonas aeruginosa, 50692520, 24 h; method in brief: as §1
Erythrocyte = test: Hemolytic activity against human RBC incubated for 1 hr; assay type: cell-based
Method in brief: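 Heparinized human blood washed three times in warm PBS and set to 10% hct. Erythrocytes at 1% v/v final, with compound in PBS (DMSO <1%), shaken 1 h at 37 °C and then centrifuged. Supernatant absorbance read at 405 and 545 nm after PBS background subtraction. Haemolysis taken relative to 1% Triton X-100. Three independent replicates, EC50 averaged.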

Acinetobacter baumannii [18] = test: Antibacterial activity against multidrug-resistant Acinetobacter baumannii K55-13 producing oxcillinase-24 cultured in MHB medium assessed as reduction in bacterial growth incubated for 24 hrs by microdilution susceptibility test; assay type: functional; details: K55-13, 24 h; method in brief: as §1
Escherichia coli [19] = test: Antibacterial activity against Escherichia coli ATCC 25922 cultured in MHB medium assessed as no bacterial growth incubated at 37 degC for 24 hrs by microdilution susceptibility test; assay type: functional; details: ATCC 25922, 24 h; method in brief: as §3
Klebsiella pneumoniae [20] = test: Antibacterial activity against multidrug-resistant Klebsiella pneumoniae 50531633 producing New Delhi metallo-beta-lactamase-1 and oxcillinase-181 cultured in MHB medium assessed as reduction in bacterial growth incubated for 24 hrs by microdilution susceptibility test; assay type: functional; details: Klebsiella pneumoniae, 50531633, 24 h; method in brief: as §1
Pseudomonas aeruginosa [21] = test: Antibacterial activity against multidrug-resistant Pseudomonas aeruginosa K44-24 producing imipenem-type carbapenemase-14 cultured in MHB medium assessed as reduction in bacterial growth incubated for 24 hrs by microdilution susceptibility test; assay type: functional; details: K44-24, 24 h; method in brief: as §1
Pseudomonas aeruginosa [22] = test: Antibacterial activity against Pseudomonas aeruginosa PA01 DSM 19880 (ATCC 15692) cultured in MHB medium assessed as no bacterial growth incubated at 37 degC for 24 hrs by microdilution susceptibility test; assay type: functional; details: PAO1 DSM 19880 (ATCC 15692); method in brief: as §3

SMILES	MIC (Acinetobacter baumannii [1])	MIC (Escherichia coli [2])	MIC (Pseudomonas aeruginosa [3])	MIC (Enterococcus faecium [4])	MIC (Acinetobacter baumannii [5])	MIC (Acinetobacter baumannii [6])	MIC (Klebsiella pneumoniae [7])	selectivity ratio [8]	MIC (Staphylococcus aureus [9])	MIC (Enterococcus faecium [10])	MIC (Pseudomonas aeruginosa [11])	MIC [12]	MIC (Escherichia coli [13])	MIC (Klebsiella pneumoniae [14])	MIC (Staphylococcus aureus [15])	MIC (Escherichia coli [16])	MIC (Pseudomonas aeruginosa [17])	EC50 (Erythrocyte)	MIC (Acinetobacter baumannii [18])	MIC (Escherichia coli [19])	further results
NCCNCC(CN)(Cc1ccc(F)c2ccccc12)Cc1ccc(F)c2ccccc12	8 µg/mL (≈ 18.5 µM)	8 µg/mL (≈ 18.5 µM)	16 µg/mL (≈ 36.9 µM)	4 µg/mL (≈ 9.23 µM)	8 µg/mL (≈ 18.5 µM)	16 µg/mL (≈ 36.9 µM)	8 µg/mL (≈ 18.5 µM)	14	8 µg/mL (≈ 18.5 µM)	4 µg/mL (≈ 9.23 µM)	16 µg/mL (≈ 36.9 µM)	1 µg/mL (≈ 2.31 µM)	8 µg/mL (≈ 18.5 µM)	8 µg/mL (≈ 18.5 µM)	4 µg/mL (≈ 9.23 µM)	8 µg/mL (≈ 18.5 µM)	16 µg/mL (≈ 36.9 µM)	27 µg/mL (≈ 62.3 µM)	16 µg/mL (≈ 36.9 µM)	4 µg/mL (≈ 9.23 µM)	MIC (Klebsiella pneumoniae [20]): 4 µg/mL (≈ 9.23 µM); MIC (Pseudomonas aeruginosa [21]): 16 µg/mL (≈ 36.9 µM); MIC (Pseudomonas aeruginosa [22]): 4 µg/mL (≈ 9.23 µM)
NCCNC(=O)C(CN)(Cc1ccccc1C(F)(F)F)Cc1ccccc1C(F)(F)F	> 32 µg/mL	> 32 µg/mL	> 32 µg/mL	32 µg/mL (≈ 71.5 µM)	> 32 µg/mL	> 32 µg/mL	> 32 µg/mL	10	32 µg/mL (≈ 71.5 µM)	> 32 µg/mL	> 32 µg/mL	8 µg/mL (≈ 17.9 µM)	> 32 µg/mL	> 32 µg/mL	> 32 µg/mL	> 32 µg/mL	> 32 µg/mL	312 µg/mL (≈ 697 µM)	> 32 µg/mL	32 µg/mL (≈ 71.5 µM)	MIC (Klebsiella pneumoniae [20]): > 32 µg/mL; MIC (Pseudomonas aeruginosa [21]): > 32 µg/mL; MIC (Pseudomonas aeruginosa [22]): 64 µg/mL (≈ 143 µM)
NCCNC(=O)C(CN)(Cc1ccc(F)c2ccccc12)Cc1ccc(F)c2ccccc12	> 32 µg/mL	8 µg/mL (≈ 17.9 µM)	> 32 µg/mL	16 µg/mL (≈ 35.8 µM)	32 µg/mL (≈ 71.5 µM)	16 µg/mL (≈ 35.8 µM)	8 µg/mL (≈ 17.9 µM)	19	16 µg/mL (≈ 35.8 µM)	16 µg/mL (≈ 35.8 µM)	32 µg/mL (≈ 71.5 µM)	2 µg/mL (≈ 4.47 µM)	8 µg/mL (≈ 17.9 µM)	32 µg/mL (≈ 71.5 µM)	16 µg/mL (≈ 35.8 µM)	16 µg/mL (≈ 35.8 µM)	> 32 µg/mL	74 µg/mL (≈ 165 µM)	32 µg/mL (≈ 71.5 µM)	4 µg/mL (≈ 8.94 µM)	MIC (Klebsiella pneumoniae [20]): 8 µg/mL (≈ 17.9 µM); MIC (Pseudomonas aeruginosa [21]): 32 µg/mL (≈ 71.5 µM); MIC (Pseudomonas aeruginosa [22]): 8 µg/mL (≈ 17.9 µM)
